Test [1] deals with Beta-3 adrenergic receptor (Homo sapiens) (UniProt P13945). The experiment in a line: Agonistic potency against Beta3-AR expressed in CHO cells by using cAMP-RIA assay. The format is functional, cell-based.
For test [2], the target named is Beta-1 adrenergic receptor (Homo sapiens) (UniProt P08588). To be noted: CHO.
The target of test [3] is Beta-2 adrenergic receptor (Homo sapiens) (UniProt P07550). To be noted: CHO.
The target is the same in test [4]. To be noted: CHO. This is another data set of the same source.
The target of test [5] is Beta-3 adrenergic receptor (Homo sapiens) (UniProt P13945). To be noted: CHO.
Test [6] deals with Beta-1 adrenergic receptor (Homo sapiens) (UniProt P08588). To be noted: CHO. The source holds these as a separate data set.
For test [7], the target named is Beta-2 adrenergic receptor (Homo sapiens) (UniProt P07550). To be noted: CHO. The source holds these as a separate data set.
For test [8] the target is unchanged. To be noted: CHO. The source holds these as a separate data set.
Test [9] has as its target Beta-3 adrenergic receptor (Homo sapiens) (UniProt P13945). To be noted: CHO. This is another data set of the same source.
Test [10] has the same target. In words: Intrinsic activity against Beta3-AR expressed in CHO cells in cAMP-RIA assay. The class given is functional, cell-based.
Test [11] deals with Beta-2 adrenergic receptor (Homo sapiens) (UniProt P07550). In words: Agonistic potency against BETA2-AR expressed in CHO cells by using cAMP-RIA assay;MA means minimal activity. The format is functional, cell-based.
Test [12] has the same target. In words: Agonistic potency against BETA2-AR expressed in CHO cells by using CRE-LUC assay;MA means minimal activity. The format is functional, cell-based. Put shortly: (§1)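 CHO cells transfected by electroporation (single 70-ms, 150-V pulse) with human receptor and CRE–luciferase reporter; seeded 40 000/well, grown 20 h, then exposed 4 h to drug at 10^-11–10^-4 M. Cells lysed, luciferase light read by luminometer, duplicates per concentration. Response as percent of maximum to (-)isoproterenol 10^-6 M; pKact = -log molar concentration giving 50% of own maximal response; mean ± SEM.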

Test [13] addresses Beta-1 adrenergic receptor (Homo sapiens) (UniProt P08588). The experiment in a line: Agonistic potency against BETA1-AR expressed in CHO cells by using CRE-LUC assay;MA means minimal activity. The format is functional, cell-based. Put shortly: as §1
Test [14] shares this target. To be noted: CHO. The source holds these as a separate data set.
Test [15] shares this target. To be noted: CHO. The source holds these as a separate data set.
The target in test [16] is Beta-3 adrenergic receptor (Homo sapiens) (UniProt P13945). The experiment in a line: Agonistic potency against Beta3-AR expressed in CHO cells by using cAMP-RIA assay;MA means minimal activity. The class given is functional, cell-based.
For test [17] the target is unchanged. In words: Agonistic potency against Beta3-AR expressed in CHO cells by using cAMP-RIA assay; MA means minimal activity. The format is functional, cell-based.

Sequence of Beta-3 adrenergic receptor (Homo sapiens) (P13945 whole entry, looked up): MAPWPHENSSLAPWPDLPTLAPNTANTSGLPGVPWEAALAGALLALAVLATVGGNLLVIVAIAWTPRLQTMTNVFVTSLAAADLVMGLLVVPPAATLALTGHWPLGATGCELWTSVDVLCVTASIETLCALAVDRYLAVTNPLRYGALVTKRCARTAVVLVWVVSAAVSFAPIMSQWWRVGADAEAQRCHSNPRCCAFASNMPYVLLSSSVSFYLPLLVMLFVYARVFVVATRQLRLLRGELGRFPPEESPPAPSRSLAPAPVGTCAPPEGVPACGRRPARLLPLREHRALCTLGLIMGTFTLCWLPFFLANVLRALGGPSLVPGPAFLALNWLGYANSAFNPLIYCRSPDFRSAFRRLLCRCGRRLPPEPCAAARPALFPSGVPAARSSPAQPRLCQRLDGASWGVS
Sequence of Beta-2 adrenergic receptor (Homo sapiens) (P07550 whole entry, looked up): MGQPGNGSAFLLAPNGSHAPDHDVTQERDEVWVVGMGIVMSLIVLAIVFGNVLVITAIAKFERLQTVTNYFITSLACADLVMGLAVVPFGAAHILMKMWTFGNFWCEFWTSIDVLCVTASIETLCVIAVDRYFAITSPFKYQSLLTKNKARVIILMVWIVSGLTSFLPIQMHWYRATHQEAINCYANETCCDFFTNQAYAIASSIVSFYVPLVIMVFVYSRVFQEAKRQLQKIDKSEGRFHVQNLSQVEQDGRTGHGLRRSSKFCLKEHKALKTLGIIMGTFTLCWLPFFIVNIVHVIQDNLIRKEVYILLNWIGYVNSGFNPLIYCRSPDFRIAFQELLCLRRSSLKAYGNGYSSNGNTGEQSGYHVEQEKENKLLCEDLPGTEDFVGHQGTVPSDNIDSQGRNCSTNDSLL
Sequence of Beta-1 adrenergic receptor (Homo sapiens) (P08588 whole entry, looked up): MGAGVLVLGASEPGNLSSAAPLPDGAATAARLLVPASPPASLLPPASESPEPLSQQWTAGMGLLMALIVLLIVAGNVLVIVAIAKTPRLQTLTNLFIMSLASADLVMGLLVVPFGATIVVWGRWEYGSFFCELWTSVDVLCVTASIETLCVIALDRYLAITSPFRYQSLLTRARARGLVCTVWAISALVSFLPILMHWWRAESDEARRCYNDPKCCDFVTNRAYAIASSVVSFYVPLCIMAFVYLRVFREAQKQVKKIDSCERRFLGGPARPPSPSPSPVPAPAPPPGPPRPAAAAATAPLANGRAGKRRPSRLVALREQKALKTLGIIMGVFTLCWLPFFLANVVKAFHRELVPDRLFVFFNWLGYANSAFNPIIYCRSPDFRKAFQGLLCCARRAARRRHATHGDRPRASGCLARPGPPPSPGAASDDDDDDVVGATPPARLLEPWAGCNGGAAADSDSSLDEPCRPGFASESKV

Turning to `COc1c(I)cc(CC2NCCc3cc(O)ccc32)cc1I` (stereo not drawn), the pK was 7.88 in test [1]; 6.36 in test [4]; 5.71 in test [6]; 6.87 in [8]; 7.45 in test [9]. Besides, the IA in [2] amounted to 58; in test [3], 38; in test [5] it was 90; in [7] it was 44; in [10], 106.
Take `COc1c(I)cc(CC2NCCc3cc(O)c(I)cc32)cc1I` (stereo not drawn): the pK in test [1] was determined as 7.92. The IA came to 4 in [7] and 35 in test [10]. The MA result in test [11] is “Partial agonist”.
For `COc1c(I)cc(CC2NCCc3ccccc32)cc1I` (stereo not drawn), the pK amounted to 8.2 in [1] and 7.54 in test [9]. Also, the IA was found to be 22 in [2]; 21 in test [3]; 62 in test [5]; 15 in test [7]; 52 in [10]. The MA entry in test [11], in [12] and in test [13] was “Partial agonist” throughout.
Regarding `COc1cc(C[C@@H]2NCCc3cc(O)c(O)cc32)cc(OC)c1OC`, the pK in [1] turned out to be 8.6; in test [8], 8.33; in test [15], 8.7. Moreover, the results for the IA in test [7], in test [14] and in test [10] were 95, 109 and 95, respectively.
As to `CC(C)NCC(O)c1ccc(O)c(O)c1` (stereo not drawn), the IA in [5] amounted to 100. In [9], this molecule showed a pK of 7.74.
As for `COc1c(I)cc(CC2NCCc3cc(O)c(O)cc32)cc1I` (stereo not drawn), the pK stood at 8.76 in test [1], 8.84 in test [8] and 8.11 in [15]. In addition, the IA amounted to 52 in test [7], 103 in [14] and 120 in test [10].
Consider `COc1c(I)cc(CC2NCCc3c2cc(I)c(O)c3I)cc1I` (stereo not drawn), for which the MA result in test [16] and in [11] was “Partial agonist” each time. In addition, the IA was 6 in test [7] and 18 in test [10].
Regarding `COc1c(I)cc(CC2NCCc3c2ccc(O)c3I)cc1I` (stereo not drawn), in test [16], the MA result was “Partial agonist”. Moreover, the IA turned out to be 65 in test [7] and 8 in test [10]. The pK in test [8] is 6.77.
On to `COc1c(I)cc(CC2NCCc3c2ccc(O)c3Br)cc1I` (stereo not drawn), for which the pK in test [1] amounted to 8.25. For the same molecule, the IA in test [7] worked out at 26; in test [10], 31. In [11], the MA entry is “Partial agonist”.
With `COc1c(I)cc(CC2NCCc3c2cc(Br)c(O)c3Br)cc1I` (stereo not drawn), the figures for the IA in test [7] and in test [10] were 3 and 20, respectively. The MA entry in test [17] was “Partial agonist”.

The values are drawn from ChEMBL document CHEMBL1133701, “Synthesis and human beta-adrenoceptor activity of 1-(3,5-diiodo-4- methoxybenzyl)-1,2,3,4-tetrahydroisoquinolin-6-ol derivatives in vitro” (J Med Chem, 2000).
